Experimental findings from PMC11298890 (iScience, 2024) are described below.

Where two headings read alike, the source gives them in different places.

As usually defined, the IC50 is the concentration that gives 50% inhibition. Lower therefore signals inhibition by little substance. Usually Kd stands for the free concentration of one partner at which half of the binding sites on the other are occupied at equilibrium, for simple one-to-one binding. Read a high Kd as a looser complex. The term EC50 denotes the concentration at which the effect is half-maximal.

The target of assay [1] is T1, PfPRS (Plasmodium falciparum, UniProt Q8I5R7).
T1 sequence (Q8I5R7 250-746 limits assumed): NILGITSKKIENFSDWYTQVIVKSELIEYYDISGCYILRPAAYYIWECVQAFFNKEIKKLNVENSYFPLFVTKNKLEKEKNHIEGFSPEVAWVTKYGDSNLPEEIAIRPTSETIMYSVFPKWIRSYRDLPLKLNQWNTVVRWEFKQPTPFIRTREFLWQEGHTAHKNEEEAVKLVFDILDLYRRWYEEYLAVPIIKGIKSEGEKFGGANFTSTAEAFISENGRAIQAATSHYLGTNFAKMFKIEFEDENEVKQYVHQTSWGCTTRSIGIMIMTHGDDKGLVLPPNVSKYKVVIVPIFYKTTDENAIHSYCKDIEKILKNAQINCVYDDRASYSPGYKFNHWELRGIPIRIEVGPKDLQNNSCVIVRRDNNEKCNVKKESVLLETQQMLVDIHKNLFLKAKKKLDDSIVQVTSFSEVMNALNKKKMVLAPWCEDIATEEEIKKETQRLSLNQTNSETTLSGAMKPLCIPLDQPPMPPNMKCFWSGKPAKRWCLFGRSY
Briefly: Aminoacylation activity inhibition assay. It counts as biochemical.

The target of assay [2] is T2, HsPRS (Homo sapiens, UniProt P07814).
T2 sequence (P07814 1007-1512 limits assumed): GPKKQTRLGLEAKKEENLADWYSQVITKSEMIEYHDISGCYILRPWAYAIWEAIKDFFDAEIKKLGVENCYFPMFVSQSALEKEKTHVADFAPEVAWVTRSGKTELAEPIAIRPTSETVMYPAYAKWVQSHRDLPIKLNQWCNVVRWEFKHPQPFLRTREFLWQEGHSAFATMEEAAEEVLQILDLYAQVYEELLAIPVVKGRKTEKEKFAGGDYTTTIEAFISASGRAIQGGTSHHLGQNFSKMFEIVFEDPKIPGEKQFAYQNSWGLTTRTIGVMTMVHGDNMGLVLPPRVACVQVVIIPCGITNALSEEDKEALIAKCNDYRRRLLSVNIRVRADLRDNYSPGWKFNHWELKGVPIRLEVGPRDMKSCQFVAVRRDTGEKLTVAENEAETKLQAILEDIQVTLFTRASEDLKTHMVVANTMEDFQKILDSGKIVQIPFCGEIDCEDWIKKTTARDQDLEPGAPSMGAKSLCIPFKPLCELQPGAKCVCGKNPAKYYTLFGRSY
It counts as binding.

Assay [3] addresses T2, HsPRS. The assay can be described thus: Aminoacylation activity inhibition assay. Format: biochemical.
The target in assay [4] is T1, PfPRS. The assay can be described thus: Microscale thermophoresis. Format: binding. The conditions noted are these: for Kd: Kd-Pf. Summed up: (§1)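 Recombinant tag-cleaved PRS (affinity, heparin and gel-filtration purified) labelled on lysines with Red-NHS 2nd-generation dye and held at 100 nM. Kd from MST; two independent replicates.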
Background: Microscale thermophoresis detects binding through changes in fluorescence in a small temperature gradient.

The target of assay [5] is T1, PfPRS. It counts as binding. The conditions noted are these: Enzyme:Compound 1:50.
For assay [6], the target named is T2, HsPRS. The assay can be described thus: Microscale thermophoresis. The conditions noted are these: Kd-Hs. Format: binding. The procedure, abridged: as §1
The test system of assay [7] is Plasmodium falciparum 3D7. Briefly: Asexual blood stage parasite growth inhibition. Format: cell-based. The conditions noted are these: 3D7, 48 h, read-out: Pf-EC50 (ABS), Pf 3D7, 48 h.
[8] abbreviates: replicate n = 1, MST, individual replicate 1.
The mark [9] stands for this setting: replicate n = 2, MST, individual replicate 2.

For `O=C(CC1NCCCC1O)Cn1cnc2cc(Br)c(Cl)cc2c1=O` (centres unmarked) [HFG, Halofuginone], the IC50 amounted to 2.8 nM in assay [1] and 10.9 nM in assay [3]. For the same compound, the “SI-IC50 (Hs/Pf)” value in assay [1] (IC50 of the human enzyme divided by that of the plasmodium enzyme) amounted to 3.9. In assay [2], the “HsPRS ΔTm from Apo Tm” value is 61.4 (11.6) °C. In addition, the “HsPRS melting temperature (Tm)” value in assay [2] (enzyme + inhibitor only, no substrate, Enzyme:Compound 1:100) is 61.4 (11.6) °C. In addition, in assay [4] (Kd-Hs / Kd-Pf), the “SI-Kd (Hs/Pf)” value is reported as 0.7. The equilibrium dissociation constant (Kd) amounted to 74.8 nM in assay [4] (setting [8]), 72.9 nM in assay [4] (setting [9]), 42.4 nM in assay [6] (setting [8]) and 61.9 nM in assay [6] (setting [9]). Moreover, the “PfPRS melting temperature (Tm)” value was found to be 87.7 °C in assay [5] (in presence of ATP (2 mM)), 54.7 °C in assay [5] (in presence of L-pro (2 mM)) and 86.6 °C in assay [5] (in presence of L-pro + ATP (2 mM)). Moreover, the concentration for a half-maximal effect (EC50) in assay [7] turned out to be 0.2 nM.
